One experiment concerns Escherichia coli. Nature of the experiment: Antibacterial activity against Escherichia coli ATCC 25922. It is filed as functional.
Another experiment relates to Staphylococcus aureus. The experiment is described as follows: Antibacterial activity against Staphylococcus aureus ATCC 29213. In kind it is functional.
The target in experiment [1] is DNA gyrase (Staphylococcus aureus) (UniProt P0A0K8+P20831). Nature of the experiment: Inhibition of DNA gyrase supercoiling in Staphylococcus aureus ATCC 29213. It is filed as protein-complex assay.
Sequence of DNA gyrase (Staphylococcus aureus) (P0A0K8 2-644 limits assumed): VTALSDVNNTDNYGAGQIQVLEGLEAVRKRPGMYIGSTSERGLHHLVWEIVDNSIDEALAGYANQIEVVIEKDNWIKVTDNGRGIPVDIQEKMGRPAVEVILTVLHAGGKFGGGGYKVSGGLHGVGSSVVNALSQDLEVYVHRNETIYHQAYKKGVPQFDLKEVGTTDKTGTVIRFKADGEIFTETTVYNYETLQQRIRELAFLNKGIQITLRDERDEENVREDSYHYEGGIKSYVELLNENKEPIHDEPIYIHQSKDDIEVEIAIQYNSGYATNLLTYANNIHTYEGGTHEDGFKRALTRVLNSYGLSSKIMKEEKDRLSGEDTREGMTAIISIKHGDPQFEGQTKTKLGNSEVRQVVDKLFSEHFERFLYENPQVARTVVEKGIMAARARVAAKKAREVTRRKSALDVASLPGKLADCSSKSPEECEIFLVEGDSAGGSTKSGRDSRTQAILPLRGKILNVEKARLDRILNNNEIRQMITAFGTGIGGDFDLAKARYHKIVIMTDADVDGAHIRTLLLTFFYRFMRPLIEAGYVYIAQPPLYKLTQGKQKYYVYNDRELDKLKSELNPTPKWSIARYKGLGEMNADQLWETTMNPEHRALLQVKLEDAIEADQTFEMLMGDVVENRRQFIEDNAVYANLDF
Sequence of DNA gyrase (Staphylococcus aureus) (P20831 whole entry partner): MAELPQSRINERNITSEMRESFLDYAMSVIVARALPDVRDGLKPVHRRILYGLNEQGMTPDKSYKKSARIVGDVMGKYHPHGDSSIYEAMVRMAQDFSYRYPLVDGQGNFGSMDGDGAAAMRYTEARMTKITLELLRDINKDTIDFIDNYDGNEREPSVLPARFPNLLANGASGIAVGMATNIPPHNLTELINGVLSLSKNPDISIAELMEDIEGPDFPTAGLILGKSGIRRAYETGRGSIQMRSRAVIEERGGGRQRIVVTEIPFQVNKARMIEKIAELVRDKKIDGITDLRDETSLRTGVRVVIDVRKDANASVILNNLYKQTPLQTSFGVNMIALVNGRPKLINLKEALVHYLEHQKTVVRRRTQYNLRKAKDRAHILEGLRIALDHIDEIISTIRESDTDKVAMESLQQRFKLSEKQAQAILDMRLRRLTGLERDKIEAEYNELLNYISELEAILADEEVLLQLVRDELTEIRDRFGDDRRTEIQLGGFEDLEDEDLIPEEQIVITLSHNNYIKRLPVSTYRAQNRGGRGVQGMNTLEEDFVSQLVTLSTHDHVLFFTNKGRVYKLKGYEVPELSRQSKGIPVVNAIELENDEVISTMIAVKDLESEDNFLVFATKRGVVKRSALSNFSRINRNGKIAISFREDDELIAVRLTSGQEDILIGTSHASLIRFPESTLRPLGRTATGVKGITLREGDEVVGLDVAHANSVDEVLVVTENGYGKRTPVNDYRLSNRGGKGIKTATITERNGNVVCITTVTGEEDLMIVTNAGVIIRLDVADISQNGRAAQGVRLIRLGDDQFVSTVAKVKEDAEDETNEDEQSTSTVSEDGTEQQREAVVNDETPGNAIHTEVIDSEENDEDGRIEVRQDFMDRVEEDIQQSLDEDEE
Experiment [2] concerns the target DNA topoisomerase 4 subunit A (Staphylococcus aureus, UniProt P0C1U9). Nature of the experiment: Inhibition of topoisomerase 4 decatenation in Staphylococcus aureus ATCC 29213.
For another experiment, the target named is DNA gyrase (Escherichia coli, UniProt P0AES4+P0AES6). Nature of the experiment: Inhibition of DNA gyrase supercoiling in Escherichia coli ATCC 25922. In kind it is protein-complex assay.
Experiment [3] concerns the target DNA topoisomerase II (Homo sapiens) (UniProt P11388+Q02880). The experiment is described as follows: Activity against human topoisomerase 2. It is filed as protein assay. In a few lines: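 Human topoisomerase II DNA cleavage assay. The read-out is EC₂, the drug concentration that enhances enzyme-mediated cleavage of double-stranded DNA 2-fold.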

By MIC is commonly meant the lowest concentration that inhibits growth of the organism. In general, IC50 refers to the concentration that gives 50% inhibition. Low readings indicate greater potency, high ones weaker potency.

Values after ≈ are worked out from the molar mass of the structure shown. Active and inactive are the calls of the source. The rule behind the calls is not given here.

Sequence of DNA topoisomerase 4 subunit A (P0C1U9 whole entry): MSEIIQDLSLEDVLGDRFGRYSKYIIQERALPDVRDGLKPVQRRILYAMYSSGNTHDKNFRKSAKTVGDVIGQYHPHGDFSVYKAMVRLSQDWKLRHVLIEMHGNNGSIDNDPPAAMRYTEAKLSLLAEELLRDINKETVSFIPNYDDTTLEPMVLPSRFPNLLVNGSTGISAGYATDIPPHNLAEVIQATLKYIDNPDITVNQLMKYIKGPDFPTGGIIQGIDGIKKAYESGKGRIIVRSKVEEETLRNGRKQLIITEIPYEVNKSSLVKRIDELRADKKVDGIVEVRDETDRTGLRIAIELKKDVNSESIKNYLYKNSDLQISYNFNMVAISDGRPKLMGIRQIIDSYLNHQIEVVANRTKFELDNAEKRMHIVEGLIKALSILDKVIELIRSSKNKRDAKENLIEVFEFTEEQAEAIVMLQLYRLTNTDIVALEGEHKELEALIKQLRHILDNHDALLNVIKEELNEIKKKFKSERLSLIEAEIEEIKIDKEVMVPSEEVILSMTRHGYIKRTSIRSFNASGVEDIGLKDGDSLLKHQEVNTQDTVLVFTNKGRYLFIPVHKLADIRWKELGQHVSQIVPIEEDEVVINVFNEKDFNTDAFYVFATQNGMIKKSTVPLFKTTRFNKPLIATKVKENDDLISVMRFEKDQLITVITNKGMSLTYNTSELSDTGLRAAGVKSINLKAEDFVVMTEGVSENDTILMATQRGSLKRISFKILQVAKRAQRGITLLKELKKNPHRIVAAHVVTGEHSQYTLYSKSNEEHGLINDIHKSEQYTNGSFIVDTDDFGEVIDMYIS

Take `CCn1cc(C(=O)O)c(=O)c2cc(F)c(N3CCNCC3)cc21` [NORFLOXACIN]: the MIC came out at 0.06 µg/mL (≈ 0.188 µM) against Escherichia coli and 0.5 µg/mL (≈ 1.57 µM) in the experiment with Staphylococcus aureus.

Take `CCc1c2s[nH]c(=O)c2c(=O)n2ccc(N3CCNCC3)cc12`: the outcome in experiment [1] and in experiment [3] was inactive. Besides, the figures for the IC50 (in experiment [2]; against DNA gyrase) were 37 µM and 14 µM, respectively. Moreover, the minimum inhibitory concentration (MIC) came out at 4 µg/mL (≈ 12.1 µM) in the experiment with Escherichia coli and 16 µg/mL (≈ 48.4 µM) in the experiment with Staphylococcus aureus.

Turning to `CCc1c2s[nH]c(=O)c2c(=O)n2ccc(-c3cc(C)nc(C)c3)cc12`, the result in experiment [1] and in experiment [3] was inactive. In addition, the values for the IC50 (in experiment [2]; at DNA gyrase) were 6.3 µM and 0.2 µM, respectively. The MIC in the experiment with Escherichia coli was 1 µg/mL (≈ 2.85 µM); with Staphylococcus aureus it was 0.125 µg/mL (≈ 0.356 µM).

In turn, `O=C(O)c1cn(C2CC2)c2cc(N3CCNCC3)c(F)cc2c1=O` [CIPROFLOXACIN] yielded an MIC in the experiment on Staphylococcus aureus of 0.25 µg/mL (≈ 0.754 µM).

In the case of `CCc1c2s[nH]c(=O)c2c(=O)n2ccc(N3CCC(N(C)C)C3)cc12` (racemic), the outcome in experiment [1] and in experiment [3] was inactive. Moreover, the IC50 in experiment [2] was 79 µM; at DNA gyrase it was 24 µM. Moreover, the figures for the MIC with Escherichia coli and in the experiment with Staphylococcus aureus were 4 µg/mL (≈ 11.2 µM) and 8 µg/mL (≈ 22.3 µM), respectively.

Regarding `CCc1c2s[nH]c(=O)c2c(=O)n2ccc(-c3ccncc3)cc12`, the outcome in experiment [1] and in experiment [3] was inactive. The IC50 in experiment [2] is 8.1 µM; against DNA gyrase it was 0.4 µM. Moreover, the MIC with Escherichia coli is 0.25 µg/mL (≈ 0.773 µM); in the experiment on Staphylococcus aureus, 0.125 µg/mL (≈ 0.387 µM).
